Laboratory results: ChEMBL document CHEMBL4138271, “Crystal Structures and Human Leukemia Cell Apoptosis Inducible Activities of Parthenolide Analogues Isolated from Piptocoma rufescens” (J Nat Prod, 2018)
Calls of active or inactive are those of the source. The calls are words filed in the database; no cut-off is given here.

Legend:
EOL1 [1] = assay: Synergistic antileukemic activity against human EOL-1 cells assessed as concentration required for <= 75% cell survival after 72 hrs in presence of midostaurin by CellTiter 96 AQueous One solution cell proliferation assay; type: functional
MOLM-13 [2] = assay: Induction of apoptosis in human MOLM13 cells assessed as late apoptotic cells at 1.8 uM after 24 hrs by Annexin-V FITC/7-AAD staining based flow cytometric method (reference value: 1.43%); type: functional
EOL1 [3] = assay: Induction of apoptosis in human EOL-1 cells assessed as live cells at 0.59 uM after 24 hrs by Annexin-V FITC/7-AAD staining based flow cytometric method (reference value: 97.5%); type: functional
HT-29 = assay: Cytotoxicity against human HT-29 cells after 72 hrs by MTS assay; type: functional, cell-based; conditions: HT-29, 72 h
MOLM-13 [4] = assay: Induction of apoptosis in human MOLM13 cells assessed as live cells at 0.59 uM after 24 hrs by Annexin-V FITC/7-AAD staining based flow cytometric method (reference value: 86.8%); type: functional
MOLM-13 [5] = assay: Induction of apoptosis in human MOLM13 cells assessed as live cells at 0.26 uM after 24 hrs by Annexin-V FITC/7-AAD staining based flow cytometric method (reference value: 86.8%); type: functional
EOL1 [6] = assay: Induction of apoptosis in human EOL-1 cells assessed as necrotic cells at 0.26 uM after 24 hrs by Annexin-V FITC/7-AAD staining based flow cytometric method (reference value: 0.032%); type: functional
EOL1 [7] = assay: Induction of apoptosis in human EOL-1 cells assessed as live cells at 0.26 uM after 24 hrs by Annexin-V FITC/7-AAD staining based flow cytometric method (reference value: 97.5%); type: functional
MOLM-13 [8] = assay: Synergistic antileukemic activity against human MOLM13 cells assessed as concentration required for <= 75% cell survival after 72 hrs in presence of midostaurin by CellTiter 96 AQueous One solution cell proliferation assay; type: functional
EOL1 [9] = assay: Induction of apoptosis in human EOL-1 cells assessed as late apoptotic cells at 0.26 uM after 24 hrs by Annexin-V FITC/7-AAD staining based flow cytometric method (reference value: 0.535%); type: functional
EOL1 [10] = assay: Induction of apoptosis in human EOL-1 cells assessed as caspase-3 activation at 10 uM after 72 hrs by immunoblotting analysis; type: functional, cell-based
Outline: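 EOL-1 cells (RPMI 1640, 10% FBS, 37 °C, 5% CO2) exposed 72 h; compounds at 10 μM, PKC412 at 10 nM. Harvested, PBS-washed, lysed in hypertonic NP-40 buffer with protease/phosphatase inhibitors; SDS-PAGE, PVDF transfer, rabbit monoclonal cleaved caspase-3 (Asp175) antibody 12 h, secondary 1 h, chemiluminescent detection; β-actin loading control. Representative blots of three independent experiments.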

EOL1 [11] = assay: Induction of apoptosis in human EOL-1 cells assessed as necrotic cells at 0.59 uM after 24 hrs by Annexin-V FITC/7-AAD staining based flow cytometric method (reference value: 0.032%); type: functional
EOL1 [12] = assay: Induction of apoptosis in human EOL-1 cells assessed as late apoptotic cells at 0.59 uM after 24 hrs by Annexin-V FITC/7-AAD staining based flow cytometric method (reference value: 0.535%); type: functional
MOLM-13 [13] = assay: Induction of apoptosis in human MOLM13 cells assessed as early apoptotic cells at 0.26 uM after 24 hrs by Annexin-V FITC/7-AAD staining based flow cytometric method (reference value: 11.8%); type: functional
MOLM-13 [14] = assay: Induction of apoptosis in human MOLM13 cells assessed as early apoptotic cells at 1.8 uM after 24 hrs by Annexin-V FITC/7-AAD staining based flow cytometric method (reference value: 11.8%); type: functional
EOL1 [15] = assay: Induction of apoptosis in human EOL-1 cells assessed as early apoptotic cells at 0.26 uM after 24 hrs by Annexin-V FITC/7-AAD staining based flow cytometric method (reference value: 1.94%); type: functional
EOL1 [16] = assay: Induction of apoptosis in human EOL-1 cells assessed as early apoptotic cells at 1.8 uM after 24 hrs by Annexin-V FITC/7-AAD staining based flow cytometric method (reference value: 1.94%); type: functional
MOLM-13 [17] = assay: Induction of apoptosis in human MOLM13 cells assessed as early apoptotic cells at 0.59 uM after 24 hrs by Annexin-V FITC/7-AAD staining based flow cytometric method (reference value: 11.8%); type: functional
EOL1 [18] = assay: Induction of apoptosis in human EOL-1 cells assessed as late apoptotic cells at 1.8 uM after 24 hrs by Annexin-V FITC/7-AAD staining based flow cytometric method (reference value: 0.535%); type: functional
EOL1 [19] = assay: Induction of apoptosis in human EOL-1 cells assessed as live cells at 1.8 uM after 24 hrs by Annexin-V FITC/7-AAD staining based flow cytometric method (reference value: 97.5%); type: functional
MOLM-13 [20] = assay: Induction of apoptosis in human MOLM13 cells assessed as necrotic cells at 0.59 uM after 24 hrs by Annexin-V FITC/7-AAD staining based flow cytometric method (reference value: 0%); type: functional
EOL1 [21] = assay: Induction of apoptosis in human EOL-1 cells assessed as necrotic cells at 1.8 uM after 24 hrs by Annexin-V FITC/7-AAD staining based flow cytometric method (reference value: 0.032%); type: functional
MOLM-13 [22] = assay: Induction of apoptosis in human MOLM13 cells assessed as live cells at 1.8 uM after 24 hrs by Annexin-V FITC/7-AAD staining based flow cytometric method (reference value: 86.8%); type: functional
MOLM-13 [23] = assay: Induction of apoptosis in human MOLM13 cells assessed as late apoptotic cells at 0.26 uM after 24 hrs by Annexin-V FITC/7-AAD staining based flow cytometric method (reference value: 1.43%); type: functional
[24] = target: Transcription factor p65 (Homo sapiens) (UniProt Q04206); assay: Inhibition of NFkappaB p65 in human EOL-1 cells at 10 uM after 72 hrs by immunoblotting method; type: cell-based
Outline: (§1)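 MOLM-13 or EOL-1 cells treated 72 h at 10 μM. Cells washed in ice-cold PBS and lysed in hypertonic NP-40 buffer (10 mM HEPES pH 7.5, 0.5 M NaCl) with protease/phosphatase inhibitors. Protein measured by BCA; SDS-PAGE onto PVDF. Probed 12 h with rabbit monoclonal NF-κB-p65 antibody, goat β-actin as loading control, then chemiluminescence. Blots representative of three independent experiments.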

MOLM-13 [25] = assay: Induction of apoptosis in human MOLM13 cells assessed as necrotic cells at 0.26 uM after 24 hrs by Annexin-V FITC/7-AAD staining based flow cytometric method (reference value: 0%); type: functional
MOLM-13 [26] = assay: Induction of apoptosis in human MOLM13 cells assessed as late apoptotic cells at 0.59 uM after 24 hrs by Annexin-V FITC/7-AAD staining based flow cytometric method (reference value: 1.43%); type: functional
MOLM-13 [27] = assay: Cytotoxicity against human MOLM13 cells after 72 hrs by MTS assay; type: functional, cell-based; conditions: MOLM-13, 72 h
[28] = target: Transcription factor p65 (Homo sapiens) (UniProt Q04206); assay: Inhibition of NFkappaB p65 in human MOLM13 cells at 10 uM after 72 hrs by immunoblotting method; type: cell-based; outline: as §1
EOL1 [29] = assay: Induction of apoptosis in human EOL-1 cells assessed as early apoptotic cells at 0.59 uM after 24 hrs by Annexin-V FITC/7-AAD staining based flow cytometric method (reference value: 1.94%); type: functional
MOLM-13 [30] = assay: Induction of apoptosis in human MOLM13 cells assessed as necrotic cells at 1.8 uM after 24 hrs by Annexin-V FITC/7-AAD staining based flow cytometric method (reference value: 0%); type: functional
EOL1 [31] = assay: Cytotoxicity against human EOL-1 cells after 72 hrs by MTS assay; type: functional, cell-based; conditions: EOL1, 72 h
MOLM-13 [32] = assay: Induction of apoptosis in human MOLM13 cells assessed as caspase-3 activation at 10 uM after 72 hrs by immunoblotting analysis; type: functional, cell-based
Outline: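 MOLM-13 cells treated 72 h with test compounds at 10 μM or PKC412 at 10 nM. Cells washed in ice-cold PBS, lysed at 10^8 cells/mL in NP-40 hypertonic buffer (pH 7.5) with protease/phosphatase inhibitors, then run on SDS-PAGE and PVDF. Blots probed 12 h with rabbit monoclonal cleaved caspase-3 (Asp175), β-actin as loading control. Representative of three independent experiments.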

Chain of Transcription factor p65 (Homo sapiens) (Q04206 whole entry): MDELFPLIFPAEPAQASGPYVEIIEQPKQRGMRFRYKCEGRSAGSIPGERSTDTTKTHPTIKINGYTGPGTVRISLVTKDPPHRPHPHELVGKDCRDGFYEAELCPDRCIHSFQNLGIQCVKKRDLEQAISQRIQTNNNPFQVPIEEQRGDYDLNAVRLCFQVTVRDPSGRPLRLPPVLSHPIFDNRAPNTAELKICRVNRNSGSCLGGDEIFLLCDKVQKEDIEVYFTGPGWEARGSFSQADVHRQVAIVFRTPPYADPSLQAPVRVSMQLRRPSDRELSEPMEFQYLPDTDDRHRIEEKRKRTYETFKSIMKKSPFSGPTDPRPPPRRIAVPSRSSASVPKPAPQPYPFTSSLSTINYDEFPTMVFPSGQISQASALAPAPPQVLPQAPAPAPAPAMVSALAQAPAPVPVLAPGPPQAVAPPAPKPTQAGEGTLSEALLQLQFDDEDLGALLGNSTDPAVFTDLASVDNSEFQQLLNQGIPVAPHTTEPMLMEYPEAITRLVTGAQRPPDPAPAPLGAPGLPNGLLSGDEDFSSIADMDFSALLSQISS

## C=C(C)C(=O)O[C@H]1C[C@@]2(C)OC(=CC2=O)/C(C)=C\[C@H]2OC(=O)C(=C)[C@H]12
EOL1 [1]
  Activity: 0.59 µM
MOLM-13 [2]
  Activity: 87.1%
EOL1 [3]
  Activity: 92.6%
HT-29
  IC50: 0.26 µM
MOLM-13 [4]
  Activity: 86.5%
MOLM-13 [5]
  Activity: 92.3%
EOL1 [6]
  Activity: 0.032%
EOL1 [7]
  Activity: 97.5%
MOLM-13 [8]
  Activity: 0.44 µM
EOL1 [9]
  Activity: 0.568%
EOL1 [10]
  Activity: Active
EOL1 [11]
  Activity: 0.301%
EOL1 [12]
  Activity: 4.42%
MOLM-13 [13]
  Activity: 6.62%
MOLM-13 [14]
  Activity: 1.25%
EOL1 [15]
  Activity: 1.9%
EOL1 [16]
  Activity: 0.24%
MOLM-13 [17]
  Activity: 10.9%
EOL1 [18]
  Activity: 69.1%
EOL1 [19]
  Activity: 25.9%
MOLM-13 [20]
  Activity: 0.214%
EOL1 [21]
  Activity: 4.7%
MOLM-13 [22]
  Activity: 1.66%
MOLM-13 [23]
  Activity: 0.097%
[24]
  inhibition: Active
MOLM-13 [25]
  Activity: 0.08%
MOLM-13 [26]
  Activity: 2.42%
MOLM-13 [27]
  IC50: 1.1 µM
[28]
  inhibition: Active
EOL1 [29]
  Activity: 2.66%
MOLM-13 [30]
  Activity: 9.96%
EOL1 [31]
  IC50: 1 µM
MOLM-13 [32]
  Activity: Active
